Source: PubChem
Hits are enriched below; roughly 2.4% of the tested compounds scored in any of these assays.
NPY1 pot ag – potentiates or activates human NPY-Y1 receptor | P25929 | NPY-Y1 expressing cells, potentiator/agonist activation | activation, % at 3.6 µM | 220,000 tested, 0.37% active | AID 1304; in the data active = activation above about 33%, passing the limit was not always enough;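 note: cells stimulated with NPY at EC10 then isoproterenol at EC100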
NPY Y1 blocker – blocks the human neuropeptide Y Y1 receptor | P25929 | HEK293-CNG Y1 cells, membrane potential fluorescence; NPY at EC95, then isoproterenol | inhibition, % at 3.6 µM | 200,000 tested, 1% active | AID 1040;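 active = inhibition above the campaign mean inhibition of all tested compounds plus 3 SD, cut at about 20% in these data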
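Assay system: HEK293 Y1/CNG channel cell line; Doses: single compound dose of 3.6 µM, 0.4% DMSO; Timing: dye 3 h, compound 60 min room temperature, stimulation 45 min; Technique: Membrane-potential fluorescent dye readout; Measure: % inhibition of NPY effect.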
NPY-Y2 antag – antagonists of human neuropeptide Y receptor Y2 | P49146 | NPY-Y2 expressing cells, antagonist mode | inhibition, % at 2.7 µM | 140,000 tested, 0.99% active; in the data active = inhibition above about 17%
NPY-Y2 PAM-ag – potentiates or activates human NPY-Y2 receptor. AID 1359. P49146. cells expressing NPY-Y2, potentiator/agonist read-out. activation, % at 3.6 µM. 220,000 tested, 0.45% active; in the data active = activation above about 27%;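 note: cells stimulated with NPY near EC25 plus isoproterenol at EC100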
S1P4 antagonist – human S1P4 receptor antagonism; 220,000 tested, 0.26% active; inhibition, % at 4.98 µM; O95977; S1P4-expressing cells, antagonist mode, reporter read-out; in the data active = inhibition above about 29%
Target sequence (O95977 whole entry, looked up): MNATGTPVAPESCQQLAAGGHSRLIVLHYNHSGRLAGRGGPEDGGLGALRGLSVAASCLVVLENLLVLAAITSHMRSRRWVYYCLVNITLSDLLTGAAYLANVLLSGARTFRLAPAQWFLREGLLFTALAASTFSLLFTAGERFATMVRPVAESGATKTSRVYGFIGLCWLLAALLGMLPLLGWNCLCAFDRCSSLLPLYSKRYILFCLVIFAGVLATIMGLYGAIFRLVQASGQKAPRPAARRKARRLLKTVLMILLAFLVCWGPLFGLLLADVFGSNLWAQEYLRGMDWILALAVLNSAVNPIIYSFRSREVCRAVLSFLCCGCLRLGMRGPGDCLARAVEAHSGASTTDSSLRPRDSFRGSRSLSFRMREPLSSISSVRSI
S1P4 ag – activates the human S1P4 receptor | activation, % at 4.98 µM | 220,000 tested, 0.35% active | S1P4-expressing cell line, agonist reporter assay | O95977 | AID 1509; in the data active = activation above about 11%
Hits are given with their value; 0 = inactive; - = no result given.

SMILES	NPY1 pot ag	NPY Y1 blocker	NPY-Y2 antag	NPY-Y2 PAM-ag	S1P4 antagonist	S1P4 ag
COc1ccc(NS(=O)(=O)c2cc(C)ccc2NC(=O)c2cc(C)oc2C)cc1	0	23.3	35.6	0	0	0
COc1ccc(CCNC(=O)Cn2c(-c3nonc3N)nc3ccccc32)cc1OC	0	0	0	0	0	0
O=C1c2ccccc2N2C(=O)c3ccccc3C2N1O (configuration not stated)	0	0	0	0	0	0
COc1cc2c(cc1OC)-c1cc(N3CCCCCC3)nc(=O)n1CC2	0	24.4	32.3	0	0	0
Cc1ccc(Cn2c(=N)n(CC(O)c3ccco3)c3ccccc32)cc1 (configuration not stated)	0	0	23.1	0	0	0
O=C(COC(=O)c1ccc(NS(=O)(=O)c2cccs2)cc1O)NCc1ccccc1	0	0	-	0	0	0
O=C(CCC1CCCN(C(=O)c2ccc3c(c2)OCO3)C1)N1CCN(c2ccccn2)CC1 (configuration not stated)	0	0	-	0	0	0
CCOC(=O)c1c(NC(=O)CN2CCCCC2)sc2c1CCN(C(=O)OCC)C2	0	56.1	36.4	0	0	0
COC(=O)CSc1nc2ccc(NC(=O)CSc3nnnn3Cc3ccccc3)cc2s1	108.5	0	0	104.6	0	0
CCCCNc1cc(C)nc(NCc2ccccc2)n1	0	30.6	29.0	0	0	0
C=CCN(CC=C)C(=S)Nc1ccc(OC)c(OC)c1	0	0	-	0	0	0
Cc1ccc[n+](-c2nc([O-])sc2C=O)c1	0	0	-	0	0	80.8
Cc1c(Cl)c([N+](=O)[O-])nn1CC(=O)NC(C)C1CC2CCC1C2 (configuration not stated)	0	20.4	21.5	0	0	0
COc1ccc(N(CC(=O)N2CCC(Cc3ccccc3)CC2)S(C)(=O)=O)cc1	0	0	-	0	0	0
C/C(=N\N=C(/N)SC1CC(=O)N(c2ccc(Br)cc2)C1=O)c1cccs1 (configuration not stated)	45	0	0	44	0	0
COc1ccc(C(=O)Nc2nc3c(s2)CCCC3)cc1S(=O)(=O)N1CCCc2ccccc21	0	0	0	0	0	0
COC(=O)CSc1nnc(-c2ccc(NS(=O)(=O)c3ccccc3)cc2)o1	40	0	0	91	0	0
CCN(CC)c1cc(C)c2cc(NC(=O)c3ccc(Br)o3)ccc2n1	0	0	0	0	0	0
O=C(COc1ccc(Br)cc1CNC1CCCC1)Nc1ccccc1	0	0	-	0	0	0
COc1ccc(CCNCC(=O)Nc2ccccc2C(F)(F)F)cc1	0	0	-	0	0	0
N/C(CCS(=O)(=O)c1ccc(Cl)cc1)=N\OC(=O)c1ccccc1C(F)(F)F	0	-	-	0	0	0
CSCC(O)Cn1ncc2ccccc2c1=O (configuration not stated)	0	-	-	0	0	0
CCCc1[nH][nH]c(=O)c1C(c1cccc(Cl)c1)C(C#N)C#N (configuration not stated)	0	50	58	0	0	0
COC(=O)c1ccc(Cn2cc(Cl)cn2)o1	0	-	-	0	0	0
COc1ccccc1NC(=O)Nc1nc(C(C)(C)C)cs1	0	0	-	0	0	0
SMILES	NPY1 pot ag	NPY Y1 blocker	NPY-Y2 antag	NPY-Y2 PAM-ag	S1P4 antagonist	S1P4 ag
O=C(O)CCCNC1=NCCC1	0	42	0	0	0	0
Cc1ccc(C(C(=O)NCc2ccco2)N(C(=O)CNC(=O)c2cccs2)c2c(C)cc(C)cc2C)cc1 (configuration not stated)	0	0	0	0	0	0
Cc1ccc(N(C(=O)c2csnn2)C(C(=O)NC(C)(C)C)c2cccnc2)cc1 (configuration not stated)	0	0	-	0	0	0
N#CCSc1nc2c(sc(=S)n2Cc2ccco2)c(=O)n1-c1ccc(F)cc1	0	23.9	20.0	0	0	0
CC(=O)OC(C(=O)NC1CCCCC1)c1ccc(Cl)c(Cl)c1 (configuration not stated)	0	0	-	0	0	0
CCOc1ccccc1N1CCN(C2=C(NS(=O)(=O)c3cccs3)C(=O)c3ccccc3C2=O)CC1	50	0	0	43	0	0
Cc1cc(Oc2ccccc2F)nc(NCc2ccccc2)n1	0	25.7	24.4	0	0	0
Nc1ccc(N=Nc2ccccc2)c2ccccc12	49.6	-	-	56.4	0	0
